Hsp70 activator: transcriptional activators of Hsp70. HeLa Hsp70 promoter luciferase reporter, luminescence; scaled: vehicle 0, proteasome-inhibitor control 100%. activation, % at 10 µM. actives 0.04% (n = 200,000). AID 1203;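 active = activation above the mean across all tested compounds plus 3 SD, cutoff set per campaign, cut at about 5.5% in these data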;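 note: 100% = MG132 at 30 µM as the positive control and 0% = DMSO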
MT stabilize HCS: microtubule stabilizers in HeLa cells; HeLa tubulin immunostaining HCS, 24 h; share of cells brighter than vehicle mean+2SD; % tubulin-high responders, % at 10 µM; actives 0.83% (n = 200,000); AID 2205;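 active = plate Z-score above 3 for both tubulin-high and condensed-nucleus cell shares, with cell loss under 80%, at 10 µM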;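 note: anti alpha tubulin signal scored within the nucleus-defined area of each cell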
b-catenin transl: modulators of beta-catenin nuclear translocation. nuclear translocation activity, % at 5 µM. actives 0.3% (n = 190,000). HeLa beta-catenin nuclear translocation, immunofluorescence imaging. AID 1665;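 active = nuclear translocation activity above 50% at 5 µM, with a well cell count of 50 or more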;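 note: per-cell ratio of nuclear to cytoplasmic median beta-catenin stain intensity; plate controls were DMSO negative control for no effect and GSK-3 inhibitor IX positive control for full effect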
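Test system: human HeLa cell line; Doses: 5 µM primary, 0.02–20 µM confirmation; Incubation: 24 h compound exposure, 37°C; Detection: beta-catenin immunofluorescence imaging with DAPI; Read-out: beta-catenin nuclear/cytoplasmic ratio, % activation.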
TLR9-MyD88 block: TLR9-MyD88 interaction inhibition | Q9NR96+Q99836 | CHO BLA complementation TLR9-MyD88, CCF4 FRET ratio | inhibition, % at 4.98 µM | actives 0.21% (n = 340,000) | AID 504734;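 active = inhibition above the mean over all tested compounds plus 3 SD, cut at about 21% in these data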;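 note: 0% = DMSO only wells and 100% = clavulanate BLA inhibitor control wells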
NOD2-RIPK2 inh: blocks binding of human NOD2 to RIPK2; CHO BLA complementation NOD2-RIPK2, CCF4 ratio; inhibition, % at 4.98 µM; AID 624267; O43353; actives 0.38% (n = 360,000); in the data active = inhibition above about 21%;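 note: 0% = vehicle only and 100% = reference blocker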
Target sequence (O43353 whole entry, looked up): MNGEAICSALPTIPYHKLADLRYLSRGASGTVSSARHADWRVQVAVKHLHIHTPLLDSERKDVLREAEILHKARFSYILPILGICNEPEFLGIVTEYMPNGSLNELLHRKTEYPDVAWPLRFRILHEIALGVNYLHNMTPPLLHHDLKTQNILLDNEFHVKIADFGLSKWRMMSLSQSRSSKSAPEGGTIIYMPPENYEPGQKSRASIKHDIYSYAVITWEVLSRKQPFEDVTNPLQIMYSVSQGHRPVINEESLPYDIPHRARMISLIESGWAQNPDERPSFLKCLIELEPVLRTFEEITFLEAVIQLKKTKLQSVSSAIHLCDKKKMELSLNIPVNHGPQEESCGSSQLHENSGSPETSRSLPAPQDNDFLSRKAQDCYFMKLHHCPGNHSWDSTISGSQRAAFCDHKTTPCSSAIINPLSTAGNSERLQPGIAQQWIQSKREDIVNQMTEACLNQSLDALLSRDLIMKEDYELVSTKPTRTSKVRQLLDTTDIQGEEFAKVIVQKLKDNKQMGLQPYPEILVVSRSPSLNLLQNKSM
TLR4 MyD88 comp: TLR4-MyD88 interaction inhibition in cells | O00206+Q99836 | HeLa CL3-4 TLR4/MyD88 BLA complementation, FRET ratio | inhibition, % at 8.4 µM | actives 0.18% (n = 200,000) | AID 861; in the data active = inhibition above about 25%;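 note: 0% = vehicle and 100% = reference inhibitor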
Active calls of the source: *; nt = no result given. A selection: hits, their analogues and other compounds. The true share with any hit is near 1%.

SMILES	Hsp70 activator	MT stabilize HCS	b-catenin transl	TLR9-MyD88 block	NOD2-RIPK2 inh	TLR4 MyD88 comp
Cc1cc(NC(=O)c2cc(-c3ccncc3)nc3c(C)cccc23)no1	0	37*	nt	-6	5	8
O=C1CC(c2ccccc2)CC(O)=C1C=Nc1ccccc1Cl (stereo unspecified)	0	3	8	2	3	14
Cn1nc(C2CC2)cc1NC(=O)C1(C)CCN1C(=O)Cc1ccc(-c2ccccc2)cc1 (stereo unspecified)	nt	nt	nt	nt	-11	nt
Cc1nn(-c2ccccc2)c(N)c1N=Nc1cccnc1	0	2	-2	-6	5	-4
COc1cc(C(C)=O)ccc1OC(=O)N1CCOCC1	nt	nt	nt	6	-12	nt
O=C(COC(=O)C12CC3CC(CC(O)(C3)C1)C2)Nc1ccc(Cl)c(S(=O)(=O)N2CCOCC2)c1	nt	nt	nt	6	-1	nt
COc1ccc(CNC(=O)CCc2ccc(S(=O)(=O)N3CCCCCC3)cc2)cc1OC	nt	nt	nt	7	-13	nt
CN=C1c2cc3cc(OC)ccc3n2CCN1Cc1ccccc1	0	40*	nt	18	4	-2
Cc1cc(NC(=O)CSc2nc(C(C)(C)C)nc3ccccc23)no1	0	14*	11	-7	-14	3
COc1ccc(-c2n(Cc3ccccc3)c3ccccc3[n+]2Cc2ccccc2)cc1	0	11*	0	-4	-1	18
CC[n+]1c(/C=C/C=C/N(C(C)=O)c2ccccc2)sc2cc(OC)ccc21	0	73*	165*	nt	nt	-1
N#Cc1ccc(NC(=O)COC(=O)C2CCC2)cc1	nt	nt	nt	-6	6	nt
Cc1c(Nc2cc(N3CCOCC3)c3nonc3c2[N+](=O)[O-])c(=O)n(-c2ccccc2)n1C	0	3	1	nt	nt	-4
COc1ccccc1-c1nnc2sc(-c3cnccn3)nn12	0	2	3	2	-8	-17
COc1ccc(C[C@H]2CN3C(=NC[C@H]3Cc3ccccc3)N2CCNC(=O)c2ccc(C)c(Br)c2)cc1	nt	nt	63*	4	9	nt
COc1ccc(C(C)NS(=O)(=O)Cc2ccccc2)cc1 (stereo unspecified)	nt	nt	nt	-9	9	nt
Cc1nc(/C=C/c2ccccc2)[nH]c(=O)c1-c1ccccc1	0	9.2*	26	-2	-1	1
Cc1cc(Nc2nc3ccccc3nc2Cl)n(-c2ccccc2C)n1	0	13*	1	5	-11	-3
O=C1CCCN1CCC1CCN(C2CC(=O)N(c3ccc(Cl)cc3)C2=O)CC1 (stereo unspecified)	0	3	-5	-3	22*	15
Cc1ccc(-c2cc(C(=O)Nc3cc(C)on3)c3ccccc3n2)cc1	0	2	-1	3	-12	11
CCCCCCCCCCCCCCCCn1cc[n+](C)c1	0	72*	18	2	-3	2
Clc1ccc(Cn2ncc3c(NCc4ccccc4)ncnc32)c(Cl)c1	0	17*	10	nt	nt	-12
Cn1c(=O)[nH]c(=O)c2c1nc(CN1CCN(c3cccc(Cl)c3)CC1)n2Cc1ccccc1Cl	0	14*	-1	-13	-1	2
Cc1sc(-n2c(C)cc(/C=C3\SC(=S)NC3=O)c2C)c(C#N)c1C	0	18	80*	2	2	-2
Oc1ccc(Cl)cc1/C=C/c1ccc2cccc(O)c2n1	0	12	1	13	5	-4
CCCn1c2c(c(=N)c3c1CCC3)CCC2	nt	nt	0	-12	-1	nt
COc1ccccc1/C=C1\SC(=S)N(CCC(=O)Nc2cc(C)on2)C1=O	nt	nt	nt	-4	-5	nt
O=C(NCc1cccc(C(F)(F)F)c1)C1CC(c2c(Cl)cccc2Cl)=NO1 (stereo unspecified)	0	37*	44	-4	5	-14
COc1ccc(OC)c(C2CC(=O)c3c([nH]c(C(=O)OCC4CCCO4)c3C)C2)c1 (stereo unspecified)	0	31*	-2	-2	9	4
